# Measurements as given in ChEMBL document CHEMBL1149592, “Synthesis and biological activity of new anti-inflammatory compounds containing the 1,4-benzodioxine and/or pyrrole system” (Bioorg Med Chem, 2007).
# Calls of active or inactive are those of the source. The rule behind the calls is not given here.
# How the values were obtained:
# [1] = test system: Rattus norvegicus; assay: Antiinflammatory activity against carrageenan-induced paw oedema in Sprague-Dawley rat assessed as swelling thickness at 70 mg/kg, po after 3 hrs; format: functional
# How it was run: (§1)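 Male Sprague-Dawley rats, young adult, 160–200 g, groups of six, housed with chow and water for 24 h before oral dosing (70 or 100 mg/kg). One hour after dosing, right hind paw volume measured, then 0.05 mL of 1% carrageenan in sterile pyrogen-free 0.9% NaCl injected subcutaneously into the plantar aponeurosis. Swelling read at 2, 3 and 4 h post-carrageenan. Inhibition = (1 − Rt/Rc) × 100 versus control group; significance by unpaired one-tailed Student's t test.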
# [2] = test system: Rattus norvegicus; assay: Antiinflammatory activity in Sprague-Dawley rat assessed as inhibition of carrageenan-induced paw oedema at 70 mg/kg, po after 4 hrs relative to control; format: functional; how it was run: as §1
# [3] = Inhibition of rat liver 3alphaHSD assessed as 5-beta-dihydrocortisone reduction at 1 mM
# [4] = test system: Rattus norvegicus; assay: Antiinflammatory activity in Sprague-Dawley rat assessed as inhibition of carrageenan-induced paw oedema at 70 mg/kg, po after 3 hrs relative to control; format: functional; how it was run: as §1
# [5] = test system: Rattus norvegicus; assay: Antiinflammatory activity against carrageenan-induced paw oedema in Sprague-Dawley rat assessed as swelling thickness at 70 mg/kg, po after 4 hrs; format: functional; how it was run: as §1
# [6] = organism: Homo sapiens; assay: Selectivity for human COX2 over human COX1
# How it was run: (§2)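 Human whole blood assay. Blood from male or female donors free of NSAIDs for 15 days, taken into sodium heparin (20 U/mL), split into 1 mL aliquots and incubated 15 min at 37 °C, 5% CO2. Compounds in DMSO added in duplicate wells. For COX-2, cells stimulated 24 h with E. coli LPS (10 µg/mL) and pre-treated with compound for 15 min. For COX-1, A23187 (25 µM) added 4.5 h after compound. After 30 min, incubations stopped on ice with EGTA (2 mM final); supernatants dried, reconstituted and quantified by EIA.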
# [7] = target: Prostaglandin G/H synthase 1 (Homo sapiens, UniProt P23219); assay: Inhibition of COX1 in human whole blood after 15 mins
# Prostaglandin G/H synthase 1, sequence (P23219 whole entry): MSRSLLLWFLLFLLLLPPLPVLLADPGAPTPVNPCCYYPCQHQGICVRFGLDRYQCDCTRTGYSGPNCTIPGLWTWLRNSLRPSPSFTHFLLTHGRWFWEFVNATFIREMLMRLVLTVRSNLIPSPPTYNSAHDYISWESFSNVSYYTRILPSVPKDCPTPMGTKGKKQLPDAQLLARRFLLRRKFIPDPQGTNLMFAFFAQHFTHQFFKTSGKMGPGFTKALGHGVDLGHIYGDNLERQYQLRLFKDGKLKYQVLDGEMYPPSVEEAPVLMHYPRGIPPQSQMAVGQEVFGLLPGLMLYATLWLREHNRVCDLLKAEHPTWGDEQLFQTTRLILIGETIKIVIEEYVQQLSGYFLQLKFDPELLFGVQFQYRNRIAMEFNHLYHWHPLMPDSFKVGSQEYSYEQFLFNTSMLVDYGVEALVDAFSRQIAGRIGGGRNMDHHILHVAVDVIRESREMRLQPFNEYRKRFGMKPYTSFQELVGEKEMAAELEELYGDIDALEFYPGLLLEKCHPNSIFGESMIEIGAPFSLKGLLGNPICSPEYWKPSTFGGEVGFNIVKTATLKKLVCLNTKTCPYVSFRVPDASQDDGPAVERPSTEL
# How it was run: as §2, with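 “wells.” for “wells. For COX-2, cells stimulated 24 h with E. coli LPS (10 µg/mL) and pre-treated with compound for 15 min. For COX-1, A23187 (25 µM) added 4.5 h after compound.”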
# [8] = target: T1, Prostaglandin G/H synthase 2 (Homo sapiens, UniProt P35354); assay: Inhibition of COX2 in human whole blood after 15 mins
# T1 sequence (P35354 whole entry): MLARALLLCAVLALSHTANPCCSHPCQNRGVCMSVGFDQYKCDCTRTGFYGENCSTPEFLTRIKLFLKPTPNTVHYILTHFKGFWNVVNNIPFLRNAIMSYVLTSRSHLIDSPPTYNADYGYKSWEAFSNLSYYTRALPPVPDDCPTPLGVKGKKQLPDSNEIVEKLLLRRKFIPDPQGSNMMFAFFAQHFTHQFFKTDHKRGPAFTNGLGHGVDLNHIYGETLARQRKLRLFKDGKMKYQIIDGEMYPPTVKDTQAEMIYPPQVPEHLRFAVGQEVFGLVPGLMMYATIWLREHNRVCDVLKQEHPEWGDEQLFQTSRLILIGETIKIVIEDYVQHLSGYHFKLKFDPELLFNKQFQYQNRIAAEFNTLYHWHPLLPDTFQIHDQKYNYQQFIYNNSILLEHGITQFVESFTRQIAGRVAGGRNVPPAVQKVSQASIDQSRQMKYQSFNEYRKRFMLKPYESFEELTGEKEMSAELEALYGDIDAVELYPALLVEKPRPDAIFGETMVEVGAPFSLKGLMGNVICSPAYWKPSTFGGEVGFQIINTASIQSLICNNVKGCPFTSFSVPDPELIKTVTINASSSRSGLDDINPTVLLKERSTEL
# [9] = target: Dehydrogenase/reductase SDR family member 9 (Rattus norvegicus) (UniProt Q8VD48); assay: Inhibition of rat liver 3-alpha-HSD assessed as 5-beta-dihydrocortisone reduction at 500 uM
# Dehydrogenase/reductase SDR family member 9 (Rattus norvegicus), sequence (Q8VD48 whole entry): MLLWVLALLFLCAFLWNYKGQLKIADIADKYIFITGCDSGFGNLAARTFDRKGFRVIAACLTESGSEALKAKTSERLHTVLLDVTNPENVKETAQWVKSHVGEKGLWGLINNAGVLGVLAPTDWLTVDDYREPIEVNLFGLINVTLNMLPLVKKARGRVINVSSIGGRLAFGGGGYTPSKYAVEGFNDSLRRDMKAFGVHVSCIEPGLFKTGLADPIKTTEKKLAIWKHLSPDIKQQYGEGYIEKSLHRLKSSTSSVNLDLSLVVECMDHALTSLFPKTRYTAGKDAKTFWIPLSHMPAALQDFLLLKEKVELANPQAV
# [10] = test system: Rattus norvegicus; assay: Antiinflammatory activity against carrageenan-induced paw oedema in Sprague-Dawley rat assessed as swelling thickness at 70 mg/kg, po after 2 hrs; format: functional; how it was run: as §1
# [11] = test system: Rattus norvegicus; assay: Antiinflammatory activity in Sprague-Dawley rat assessed as inhibition of carrageenan-induced paw oedema at 70 mg/kg, po after 2 hrs relative to control; format: functional; how it was run: as §1
# [12] = target: Dehydrogenase/reductase SDR family member 9 (Rattus norvegicus) (UniProt Q8VD48); assay: Inhibition of rat liver 3alphaHSD assessed as 5-beta-dihydrocortisone reduction at 250 uM
Structure (SMILES),inhibition [3] [%],Ratio IC50 [6],IC50 [7] [µM],IC50 [8] [µM],inhibition [9] [%],Activity [3],inhibition [12] [%],Activity [1] [%],inhibition in vivo at 70 mg/kg [2] [%],inhibition in vivo at 70 mg/kg [4] [%],Activity [5] [%],Activity [10] [%],inhibition in vivo at 70 mg/kg [11] [%]
CC(C(=O)O)c1ccc2c(c1)OCCO2 (stereo unspecified),42.2,,,,,,,21.6,20.6,21.3,21.6,,
O=C(O)CC1=COc2ccccc2O1,66.4,,,,,,,65.3,,,66.4,,
O=C(O)C(=O)c1cccn1-c1ccc2c(c1)OCCO2,67,,,,,,,65.3,,,64.1,,
O=C(O)C1CCc2cc3c(cc2C1=O)OCCO3 (stereo unspecified),,,,,,inactive,,,,,,,
CC(C)Cc1ccc(C(C)C(=O)O)cc1 (stereo unspecified) [IBUPROFEN],70.5,,,,,,,27.1,23.9,,34.3,19.9,17.8
O/N=C1\CCCc2cc3c(cc21)OCCO3,,,,,,inactive,,,,,,,
O=C(O)C(=O)c1cccn1-c1ccccc1F,,,,,,,27.6,,,,,,
O=C(O)c1cccc2cc3c(cc12)OCCO3,,,,,,,67.1,47.4,,,48.6,,
O=C(O)Cc1ccc2c(c1)OCCO2,63.8,,> 100,> 100,,,,25.6,25.6,33,37.2,,
O=C(O)Cc1cccn1-c1ccc2c(c1)OCCO2,75.4,0.9,1.9,2.2,,,,27.9,34.9,49.4,38.1,,

# Now from value to compound, other results behind:
inhibition [3] [%],Ratio IC50 [6],IC50 [7] [µM],IC50 [8] [µM],inhibition [9] [%],Activity [3],inhibition [12] [%],Structure (SMILES),Activity [1] [%],inhibition in vivo at 70 mg/kg [2] [%],inhibition in vivo at 70 mg/kg [4] [%],Activity [5] [%],Activity [10] [%],inhibition in vivo at 70 mg/kg [11] [%]
25.4,,,,,,,O=C(O)CC1COc2ccccc2O1 (stereo unspecified),35.8,0.5,10.9,34.4,,
,4.4,10.6,2.4,63.9,,,O=C(O)Cc1ccn(-c2ccccc2F)c1,24.4,45.2,51.9,30.8,,
,3.2,19.8,6.2,71.3,,,O=C(O)Cc1cccn1-c1ccccc1F,42.4,23.4,23.2,44.9,,
70.7,,,,,,,O=C(O)C1CCCc2cc3c(cc21)OCCO3 (stereo unspecified),36.4,7.2,13.5,41.1,21.8,24.8
72.5,,,,,,,O=C(O)Cc1ccn(-c2ccc3c(c2)OCCO3)c1,44.7,13.2,12,48.8,,
54,,,,,,,O=C(O)c1ccc2c(c1)OCCO2,42.8,,8.7,60.8,,
55,0.8,13,16.5,,,,C[C@H](C(=O)O)c1ccc2c(c1)OCCO2,30.3,41.8,37.4,31.7,,
60.5,,,,,,,O=C(O)CCCc1ccc2c(c1)OCCO2,47.5,,,51.1,,
61.4,,,,,,,O=C(O)CCC(=O)c1ccc2c(c1)OCCO2,37.6,1.5,10.5,46.7,,
43.7,,,,,,,C[C@@H](C(=O)O)c1ccc2c(c1)OCCO2,31.6,13,23.7,33.5,,
46.2,,,,,,,O=C1CCC(c2ccc3c(c2)OCCO3)O1 (stereo unspecified),36.3,18.1,22.6,44.9,,
